From the RNAGym collection of RNA variant scans (doi:10.1126/science.aae0568)
This sample holds only a part of the variants without activity.

B1: tRNA (parent)
chain: GUUCCGUUGGCGUAAUGGUAACGCGUCUCCCUCCUAAGGAGAAGACUGCGGGUUCGAGUCCCGUACGGAACG

Variants of: B1
Assay: yeast fitness relative to wild type (ratio to wild type); higher = fitter; tRNA-Arg(CCU), competitive growth, 37 C, YPD
Outline: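 A pool of Saccharomyces cerevisiae strains, each with a tRNA-Arg(CCU) gene variant at the native genomic locus, was competed in YPD at 37°C for 24 hours across six parallel replicates. The variants had been chemically synthesised at a 3% per-site mutation rate over 69 sites, and gene amplicons before and after competition were read by 100-nucleotide paired-end sequencing. Darwinian fitness relative to wild type rested on changes in genotype frequencies. Genotypes required ≥ 100 starting reads, and estimates < 0.5 were set to 0.5.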
For C11U A14G A57G U59C A69U, the yeast fitness was ≤ 0.5.
With C4G U16C C29G A36U A70G the yeast fitness was ≤ 0.5.
Work on C55A G63C yielded a yeast fitness of 0.603.
C24U G38A showed a yeast fitness of 0.819.
In the case of U13C A14G A42C C61G C62U, the yeast fitness is reported as ≤ 0.5.
With A37U A45U C62G the yeast fitness was ≤ 0.5.
For C11G U28A A65U A69U, the yeast fitness was ≤ 0.5.
With C11G C24U C49U the yeast fitness was ≤ 0.5.
With U19A U32C C49A the yeast fitness was ≤ 0.5.
With C11U C61U A65C the yeast fitness was ≤ 0.5.
For C4U U16A A20U U35C G39C A42C C55G A70G, the yeast fitness was ≤ 0.5.
For U3A C5G A21U C22U G41A A43C G51C C66U G67U, the yeast fitness was ≤ 0.5.
For C4A C29G G50A, the yeast fitness was ≤ 0.5.
Work on C31U G52A yielded a yeast fitness of 0.871.
In the case of C22U C27U C33G G44C, the yeast fitness is reported as ≤ 0.5.
With U35A A37U U47A C62U the yeast fitness was ≤ 0.5.
In the case of A14C A45U A69U, the yeast fitness is reported as 0.619.
Variant C4G C31U has a yeast fitness of 1.12.
In the case of G10C A43C C46G C55G A65U, the yeast fitness is reported as 0.547.
Work on A36U A45C G63C yielded a yeast fitness of 0.614.
Work on A15C A36U yielded a yeast fitness of 0.633.
In the case of C24G C33G G50U U59C, the yeast fitness is reported as ≤ 0.5.
Work on A20G C34U yielded a yeast fitness of 0.777.
C11U C24A A42G A57U U64A A69U gave a yeast fitness of 0.505.
For C24A A42C U47A G63C A69C, the yeast fitness was ≤ 0.5.
With U8G C27A the yeast fitness was 0.564.
In the case of C46U A65U A69U, the yeast fitness is reported as 0.737.
In the case of C11U A37G G48A, the yeast fitness is reported as 0.597.
Variant G12C U19A C27G A65C has a yeast fitness of 0.557.
For C4A C46G C61A, the yeast fitness was 0.522.
With U16A C22G A69U the yeast fitness was 0.791.
In the case of G25A C29U G51C A70U, the yeast fitness is reported as ≤ 0.5.
For U13A C33U, the yeast fitness was 0.754.
Work on C55A C62G yielded a yeast fitness of 0.543.
For G23U C24G C27U, the yeast fitness was ≤ 0.5.
For C27G A42G C60A, the yeast fitness was ≤ 0.5.
For G9A C11G U13G G23C C34U C55U, the yeast fitness was ≤ 0.5.
In the case of C11U C33U A36G G39A G44A, the yeast fitness is reported as ≤ 0.5.
U2C G12A G18C C33U A69C gave a yeast fitness of 0.565.
Variant C4A C33U has a yeast fitness of 0.754.
Variant U8C G9A G12A has a yeast fitness of 0.529.
U2G A45C gave a yeast fitness of 0.766.
For C5U C24G A43C A45U G52A, the yeast fitness was ≤ 0.5.
Work on C46U G67C yielded a yeast fitness of 1.02.
In the case of C27U U54G A65C, the yeast fitness is reported as ≤ 0.5.
With U32C A43G C66U the yeast fitness was 0.758.
In the case of U16A C29G U32A A36G C49U G51A, the yeast fitness is reported as ≤ 0.5.
G51A G58A showed a yeast fitness of 0.967.
In the case of G6C U16G A45U, the yeast fitness is reported as 0.584.
C22U C33G G58C showed a yeast fitness of 0.525.
For C24U U32G A40U U64G A65G, the yeast fitness was ≤ 0.5.
In the case of G44C A70U, the yeast fitness is reported as 0.959.
With A15C C31U C62G U64G A65G G67C the yeast fitness was ≤ 0.5.
With U7A G12A U64A the yeast fitness was ≤ 0.5.
U8A A14G gave a yeast fitness of 0.632.
In the case of C4A G18C C33G, the yeast fitness is reported as 0.591.
In the case of G9C U16G A20G, the yeast fitness is reported as 0.803.
For C5A U8C A14G A21G A45C G56C, the yeast fitness was ≤ 0.5.
Variant A14U C22A has a yeast fitness of 0.668.
C5G A21G gave a yeast fitness of 0.997.
A15U A57U A65C showed a yeast fitness of 0.586.
With C31U G44C U64C the yeast fitness was 0.559.
G56A G58A G67C gave a yeast fitness of 0.679.
In the case of C11G U54C, the yeast fitness is reported as 0.512.
With A37U A65C C66G the yeast fitness was ≤ 0.5.
In the case of C5A A40G C62U, the yeast fitness is reported as ≤ 0.5.
Variant U2C C4U C30A has a yeast fitness of 0.716.
With C11G C61U G68A the yeast fitness was ≤ 0.5.
For U8C A37G G50A A69U, the yeast fitness was ≤ 0.5.
With G25A C29G G48A A69U the yeast fitness was ≤ 0.5.
For C27G A40G G48A A57C U64A, the yeast fitness was ≤ 0.5.
With U2C A20G U47A U53A C62U C66U the yeast fitness was ≤ 0.5.
Work on C11U A42C C49U yielded a yeast fitness of 0.734.
For U26A C29A A45U G58A, the yeast fitness was ≤ 0.5.
In the case of U2C A15G G38C U64A G68A A69C, the yeast fitness is reported as ≤ 0.5.
For C30U U59G C66U G68A, the yeast fitness was ≤ 0.5.
Work on C55U U64C yielded a yeast fitness of 0.873.
G41A G48C showed a yeast fitness of 0.772.
With C29U C33A A36C A42C A45G the yeast fitness was ≤ 0.5.
With U13C A21G G39C G50A U59G C61A C62U the yeast fitness was 0.502.
In the case of C5G A20C C22U C24U C55U, the yeast fitness is reported as ≤ 0.5.
In the case of C5A A14G C31U C34U C60G G63A, the yeast fitness is reported as ≤ 0.5.
With A20U C22G G23A A43U G50A the yeast fitness was ≤ 0.5.
With U3C G17C C22A C24G U28C C33A the yeast fitness was ≤ 0.5.
U2A A43C showed a yeast fitness of 0.893.
Variant G10C C22G C33A has a yeast fitness of 0.581.
Variant C5U A20U has a yeast fitness of 0.94.
With A20G C33A A36C U47A the yeast fitness was ≤ 0.5.
For G9C A36U A40U G44A G63A, the yeast fitness was ≤ 0.5.
C29G C55G A57G A69G gave a yeast fitness of 0.606.
For C31A G56A G67A A69U, the yeast fitness was ≤ 0.5.
U59G C66A gave a yeast fitness of 0.62.
Work on C5A C24G A69U yielded a yeast fitness of 0.578.
With C5U A14G G50C U53C C55U A57G the yeast fitness was ≤ 0.5.
In the case of U2G U7C G18C A42U C49G, the yeast fitness is reported as ≤ 0.5.
For C24U C55G G67A, the yeast fitness was ≤ 0.5.
C46A G50A gave a yeast fitness of 0.925.
With G12A C30G C46G the yeast fitness was ≤ 0.5.
For G12C G17A A20U G58U, the yeast fitness was ≤ 0.5.
For A21U U28G G56A, the yeast fitness was ≤ 0.5.
In the case of G17A G18A C61A, the yeast fitness is reported as ≤ 0.5.
With A21U A42C U47G G63A A69U the yeast fitness was ≤ 0.5.
C11U G18A A36U G48C C49U showed a yeast fitness of 0.558.
Work on C5A A15C C29U C46U U53A yielded a yeast fitness of 0.52.
G10C C22A C24G C27U U53A showed a yeast fitness of 0.543.
With C33U G52A A57U the yeast fitness was ≤ 0.5.
With U2A C11G U19C C60U the yeast fitness was ≤ 0.5.
For C27U C30U A42C C55U A70G, the yeast fitness was ≤ 0.5.
With G9A A65U the yeast fitness was 0.93.
With U2G C11G G38C G44A C62U U64C the yeast fitness was ≤ 0.5.
With A15C A21U G39A the yeast fitness was ≤ 0.5.
For C4A C5U C22U C34A A65U, the yeast fitness was ≤ 0.5.
With U26G G48A the yeast fitness was 1.08.
In the case of U3C G9A C62G, the yeast fitness is reported as 0.681.
G18A C24A C62U showed a yeast fitness of 0.536.
For U19C U35C C49U C61G, the yeast fitness was ≤ 0.5.
In the case of U2C A15G C61U, the yeast fitness is reported as ≤ 0.5.
With G17C G23U U28A C31G A65G the yeast fitness was ≤ 0.5.
With A15G U32A the yeast fitness was 0.637.
Work on C49G U54C yielded a yeast fitness of 1.01.
With U8G A20G A37G A43G A70U the yeast fitness was ≤ 0.5.
With C30U C31G C34G C66A the yeast fitness was ≤ 0.5.
For U3A C4U C33G C34G A57U, the yeast fitness was 0.63.
For C5G C34A G50C, the yeast fitness was ≤ 0.5.
With U26C G41C C61G A69C the yeast fitness was ≤ 0.5.
For C4A A14U A20C U28G G67A A70G, the yeast fitness was ≤ 0.5.
For G9C A14U G51A U64G, the yeast fitness was 0.608.
With U2C A14G G18A A70C the yeast fitness was ≤ 0.5.
Variant U2C A15U has a yeast fitness of 0.653.
For G23C G50A, the yeast fitness was 0.726.
C4U C22G G67U gave a yeast fitness of 0.638.
With C27U A37G C55U the yeast fitness was ≤ 0.5.
For G12A A57C C66G, the yeast fitness was ≤ 0.5.
For C30U A36C C46U U53A, the yeast fitness was ≤ 0.5.
Variant C4U A36G C61U has a yeast fitness of 0.73.
Work on G56U A69C yielded a yeast fitness of 0.717.
With U2C C5G C33G C60A G67C the yeast fitness was ≤ 0.5.
A43C U64C A70C gave a yeast fitness of 0.989.
Variant U54C G58A has a yeast fitness of 0.834.
In the case of A42G C62A, the yeast fitness is reported as 0.786.
For A14C A21G A37C G50A A57C, the yeast fitness was ≤ 0.5.
Variant U2C C61U has a yeast fitness of 0.931.
Work on G50A A57U yielded a yeast fitness of 0.6.
A15G G58A G68C gave a yeast fitness of 0.596.
For C5G U26G C34G A40C C46U, the yeast fitness was ≤ 0.5.
For C4U A36C C61A, the yeast fitness was 0.705.
In the case of U7A C11U A36U, the yeast fitness is reported as ≤ 0.5.
For A20G C24G G52C, the yeast fitness was ≤ 0.5.
With C33U G39C G51A C60G the yeast fitness was ≤ 0.5.
In the case of C4U A21C C31A G56C, the yeast fitness is reported as ≤ 0.5.
In the case of A20G C29G G50A A70U, the yeast fitness is reported as ≤ 0.5.
With G10A U16C C29U the yeast fitness was 0.599.
For G6A A15C U28A C31G U64A C66U G68C, the yeast fitness was ≤ 0.5.
With G17A C24U C34A A40G C61U A69U the yeast fitness was ≤ 0.5.
For A14U U19C C29U C30A A45C, the yeast fitness was ≤ 0.5.
For U2C U13C C27A C61U, the yeast fitness was ≤ 0.5.
In the case of U7C U8A C27U, the yeast fitness is reported as ≤ 0.5.
For C5A G9A G25A A69U, the yeast fitness was ≤ 0.5.
For U26C A45G A69U, the yeast fitness was 0.647.
With C5G G9C C29U C30U C55A A65G the yeast fitness was ≤ 0.5.
For G10A A14G U26C A36U G52A, the yeast fitness was ≤ 0.5.
For A15U G39A, the yeast fitness was 0.667.
In the case of U13A C22G G25C C27U C30G A36G C55A A69U, the yeast fitness is reported as ≤ 0.5.
In the case of C11G A15U U16C C24G A40G C62U A70C, the yeast fitness is reported as ≤ 0.5.
For C11U A21C C27G G39C A57C G68U, the yeast fitness was ≤ 0.5.
In the case of C27G U28A C61U A65U A70U, the yeast fitness is reported as ≤ 0.5.
For G6A A15U A69U A70U, the yeast fitness was ≤ 0.5.
